The text below walks through data of ChEMBL document CHEMBL5036385, “Piperazinobenzodiazepinones: New Encephalitic Alphavirus Inhibitors via Ring Expansion of 2-Dichloromethylquinazolinones” (ACS Med Chem Lett, 2022).

Structures are written as SMILES. In brackets after ≈: the same amount, converted by molar mass. Activity calls are given as the source filed them. The rule behind the calls is not given here.

One series relates to Vero 76. The experiment in a line: Cytotoxicity against African green monkey Vero 76 assessed as reduction in cell viability measured after 72 hrs. To be noted: chlorocebus sabaeus, vero 76, 72 h. In kind it is cell-based. The gist of the method: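 Uninfected Vero 76 cells were exposed to compound, and viability was assessed 72 h post-treatment.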
The subject of series [1] is Venezuelan equine encephalitis virus. Description: Antiviral activity against Venezuelan equine encephalitis virus infected in African green monkey Vero 76 cells assessed as virus induced cytopathic effect measured after 48 hrs. To be noted: Vero 76, 48 h. In kind it is functional, organism-based. In general terms: Protection from cytopathic effect is a common read-out in antiviral testing.

Series [2] deals with Eastern equine encephalitis virus. The experiment in a line: Antiviral activity against eastern equine encephalitis virus infected in African green monkey Vero 76 cells assessed as virus induced cytopathic effect measured after 48 hrs. In kind it is functional, organism-based. The settings on record: Vero 76, 48 h.
For series [3], the system named is Venezuelan equine encephalitis virus. The experiment in a line: Antiviral activity against Venezuelan equine encephalitis virus co-culture with brain Primary neuron cells HNC001 as reduction on virus titre at 5 uM in Vero 76 cells measured after 18 hrs by TCID50-MTT assay. In kind it is functional, organism-based. On the technique in general: Tetrazolium dyes change colour on reduction, which living cells bring about.

A short description of series [4]: Aqueous solubility of compound at pH 7.4 measured after 1460 min by HPLC analysis. To be noted: buffer. In kind it is physicochemical. The gist of the method:
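Kinetic solubility was measured in aqueous PBS buffer at pH 7.4.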

Series [5] deals with Venezuelan equine encephalitis virus. The experiment in a line: Antiviral activity against Venezuelan equine encephalitis virus infected in African green monkey Vero 76 cells assessed as reduction on virus yield at 5 uM after 18 hrs of post infection. In kind it is functional.
The nature of series [6]: Metabolic stability in CD-1 mouse liver microsomes assessed as half life measured at 60 mins in presence of NADPH by LC-MS/MS analysis. In kind it is ADME, Microsome. The settings on record: 1 h. The procedure, abridged: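 Half-life was determined from stability in CD-1 mouse liver microsomes.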
(Liver microsomes are vesicles of endoplasmic reticulum, rich in cytochrome P450 enzymes.)

Series [7] deals with Eastern equine encephalitis virus. The experiment in a line: Antiviral activity against Eastern equine encephalitis virus co-culture with brain Primary neuron cells HNC001 as reduction on virus titre at 5 uM in Vero 76 cells measured after 18 hrs by TCID50-MTT assay. In kind it is functional, organism-based.
Series [8] shares this test system. The experiment in a line: Antiviral activity against eastern equine encephalitis virus infected in African green monkey Vero 76 cells assessed as reduction on virus yield at 5 uM after 18 hrs of post infection. In kind it is functional.
Series [9] has as its system Venezuelan equine encephalitis virus. Description: Antiviral activity against Venezuelan equine encephalitis virus co-culture with brain Primary neuron cells HNC001 as reduction on virus titre at 1 uM in Vero 76 cells measured after 18 hrs by TCID50-MTT assay. In kind it is functional, organism-based.
In series [10] the test system is Eastern equine encephalitis virus. The experiment in a line: Antiviral activity against Eastern equine encephalitis virus co-culture with brain Primary neuron cells HNC001 as reduction on virus titre at 1 uM in Vero 76 cells measured after 18 hrs by TCID50-MTT assay. In kind it is functional, organism-based.

In general, CC50 refers to the concentration at which the toxic effect on the cells reaches its halfway point. For orientation: EC50 means the concentration giving half of the maximal effect. As for `COc1ccc(N2C(=O)c3cc([N+](=O)[O-])ccc3N=C3C2N(C2CCCCC2)CCN3C)cc1` (configuration not stated), the CC50 in the series on Vero 76 was above 30 µM. Besides, the EC50 is 7 µM in series [1] and 6.2 µM in series [2].

The kinetic solubility is the concentration staying in solution when a stock, usually in DMSO, is diluted into the medium. With `COc1ccc(N2C(=O)c3cc([N+](=O)[O-])ccc3N=C3C2N(C)CCN3C)cc1F` (configuration not stated), the result in series [3] and in series [7] was Active. Also, the solubility (kinetic) at 24.33 h in [4] worked out at 0.5 µM (≈ 0.207 µg/mL). In the series on Vero 76, the 50% cytotoxic concentration (CC50) is above 30 µM. For the same compound, in series [1], the EC50 turned out to be 0.048 µM. Further, the Activity in series [5] came out at 3.7; in series [8], 7.7. Moreover, the t1/2 in [6] amounted to 10 min.

For the compound `COc1ccc(N2C(=O)c3cc(C#N)cc(-c4ccc(C)nc4)c3N=C3[C@@H]2N(C)CCN3C)cc1F`, the outcome in series [9] and in series [10] was inactive. The outcome in [3] and in series [7] was Active. In the series on Vero 76, the 50% cytotoxic concentration (CC50) is above 30 µM. The EC50 in series [1] amounted to 0.33 µM; in series [2] it was 0.26 µM. Also, the Activity in [5] was determined as 2.7; in series [8] it was 5.9.

For `CN1CCN(C)C2C1=Nc1ccc([N+](=O)[O-])cc1C(=O)N2c1ccc(F)cc1` (configuration not stated), the 50% cytotoxic concentration (CC50) in the series with Vero 76 was above 30 µM. Moreover, the results for the concentration for a half-maximal effect (EC50) in series [1] and in series [2] were 0.15 µM and 0.11 µM, respectively. The Activity in series [5] stood at 2.9; in series [8], 6.1.

`CN1CCN(C)C2C1=Nc1ccc([N+](=O)[O-])cc1C(=O)N2c1ccccc1` (configuration not stated): the 50% cytotoxic concentration (CC50) in the series on Vero 76 was above 30 µM. Moreover, the EC50 in series [1] worked out at 0.12 µM. Besides, the Activity in [5] is 2.6; in [8], 5.7.

Regarding `COc1cccc(N2C(=O)c3cc([N+](=O)[O-])ccc3N=C3C2N(C)CCN3C)c1` (configuration not stated), in the series with Vero 76, the CC50 is above 30 µM. For the same compound, the 50% effective concentration (EC50) in series [1] came to 0.53 µM; in series [2], 0.5 µM. For the same compound, the values for the Activity in series [5] and in series [8] were 2.4 and 5.7, respectively.

Consider `CN1CCN(C)C2C1=Nc1ccc(C#N)cc1C(=O)N2c1ccccc1` (configuration not stated), for which the half-maximal cytotoxic concentration (CC50) in the series on Vero 76 is above 30 µM. Moreover, the half-maximal effective concentration (EC50) was found to be 7 µM in [1] and 4.4 µM in [2].

For the compound `CN1CCN(C)C2C1=Nc1ccc(F)cc1C(=O)N2c1ccccc1` (configuration not stated), the CC50 in the series with Vero 76 is above 30 µM. The EC50 in series [1] and in series [2] was above 30 µM in each case.

As for `COc1ccc(N2C(=O)c3cc(C#N)cc(-c4ccc(C)nc4)c3N=C3[C@H]2N(C)CCN3C)cc1F`, the result in series [9] and in [10] was inactive. For the same compound, the result in series [3] and in series [7] was Active. The half-maximal effective concentration (EC50) amounted to 0.5 µM in series [1] and 0.3 µM in series [2]. For the same compound, the Activity in [5] is 6.1; in series [8], 5.2.

Regarding `COc1ccc(N2C(=O)c3cc([N+](=O)[O-])ccc3N=C3C2N(Cc2ccccc2)CCN3Cc2ccccc2)cc1` (configuration not stated), the cytotoxic concentration (CC50) in the series with Vero 76 is above 30 µM. The concentration giving a half-maximal response (EC50) in [1] is 19.8 µM; in series [2], 13.8 µM.

Turning to `COc1ccc(N2C(=O)c3cc(C#N)cc(N4CCOCC4)c3N=C3C2N(C)CCN3C)cc1F` (configuration not stated), the CC50 in the series on Vero 76 is above 30 µM. In addition, the results for the 50% effective concentration (EC50) in [1] and in [2] were 2.5 µM and 1.9 µM, respectively. Moreover, the figures for the Activity in series [5] and in series [8] were 2.5 and 4, respectively.

Turning to `COc1ccc(N2C(=O)c3cc([N+](=O)[O-])ccc3N=C3[C@@H]2N(C)[C@@H]2CCCC[C@H]2N3C)cc1`, in the series with Vero 76, the half-maximal cytotoxic concentration (CC50) was above 30 µM. Besides, the values for the EC50 in series [1] and in series [2] were 4.7 µM and 4.5 µM, respectively.

Consider `COc1ccc(N2C(=O)c3cc([N+](=O)[O-])ccc3N=C3C2N(Cc2ccccc2)CCN3C)cc1` (configuration not stated), for which the 50% cytotoxic concentration (CC50) with Vero 76 is above 30 µM. In addition, the half-maximal effective concentration (EC50) in [1] amounted to 3 µM; in [2], 3.2 µM.

On to `COc1ccc(N2C(=O)c3cc(C#N)cc(Br)c3N=C3C2N(C)CCN3C)cc1F` (configuration not stated), for which the cytotoxic concentration (CC50) in the series on Vero 76 is above 30 µM. Moreover, the figures for the EC50 in [1] and in series [2] were 4.1 µM and 3.2 µM, respectively.

For `CN1CCN(C)C2C1=Nc1cc([N+](=O)[O-])ccc1C(=O)N2c1ccccc1` (configuration not stated), the half-maximal cytotoxic concentration (CC50) in the series on Vero 76 is above 30 µM. In addition, the half-maximal effective concentration (EC50) in [1] and in series [2] was above 30 µM throughout.

Consider `COc1ccc(N2C(=O)c3cc(C#N)ccc3N=C3C2N(C)CCN3C)cc1` (configuration not stated), for which, in the series with Vero 76, the CC50 is above 30 µM. Besides, the figures for the EC50 in [1] and in series [2] were 4.2 µM and 2.5 µM, respectively.

Regarding `COc1ccc(N2C(=O)c3cc(C#N)cc(-c4ccc(C)nc4)c3N=C3C2N(C)CCN3C)cc1F` (racemic), the outcome in [9] and in [10] was inactive. Besides, the outcome in series [3] and in series [7] was Active. Further, the solubility (kinetic) at 24.33 h in [4] is 2 µM (≈ 0.969 µg/mL). Also, in the series with Vero 76, the CC50 came out at 23.3 µM. Moreover, the concentration giving a half-maximal response (EC50) stood at 0.24 µM in series [1] and 0.16 µM in series [2]. The Activity in series [5] is given as 5.2; in series [8], 6.9. The t1/2 in series [6] is reported as 45 min.

With `COc1ccc(N2C(=O)c3cc([N+](=O)[O-])ccc3N=C3[C@H]2N(C)[C@H]2CCCC[C@@H]2N3C)cc1`, the concentration giving a half-maximal response (EC50) in [1] was 5.6 µM; in series [2], 3.8 µM.

`COc1ccc(N2C(=O)c3cc([N+](=O)[O-])ccc3N=C3C2N(C)CCN3C)cc1` (configuration not stated): the outcome in series [3] and in series [7] was Active. In addition, the solubility (kinetic) at 24.33 h in series [4] was 0.7 µM (≈ 0.277 µg/mL). For the same compound, the CC50 in the series with Vero 76 was above 30 µM. Besides, the values for the Activity in [5] and in series [8] were 5.5 and 7.9, respectively. Moreover, in series [6], the t1/2 is reported as 10 min. In series [2], the EC50 came out at 0.033 µM.
